According to the RNAGym collection of RNA variant scans (doi:10.1126/science.aae0568):
Variants at the floor of the assay were thinned out.

B1: tRNA (parent)
chain: GUUCCGUUGGCGUAAUGGUAACGCGUCUCCCUCCUAAGGAGAAGACUGCGGGUUCGAGUCCCGUACGGAACG

Variants of: B1
Experiment: yeast fitness relative to wild type (ratio to wild type); higher = fitter; tRNA-Arg(CCU), competitive growth, 37 C, YPD
Outline: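 Genotype frequency changes were the basis for Darwinian fitness relative to wild type. The frequencies came from 100-nucleotide paired-end sequencing of gene amplicons from the start population and each end population of pooled yeast strains with tRNA-Arg(CCU) gene variants at the native locus. Competition ran in YPD at 37°C for 24 hours in six replicates, genotypes needed ≥ 100 starting reads, and estimates < 0.5 were set to 0.5.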

Variant | yeast fitness
U28A C34U G52A U59C C66U | ≤ 0.5
C27U G38C | 0.626
C27U G38A | 0.773
U28A C31A A42C A45U G51A U64A | 0.512
U28A C60A | 0.535
U28A C60G | 0.572
U28A C29G C33A A42U A70U | 0.531
U28A C29G C33U C34G A42U | 0.536
U28C A40G A45C A70U | 0.911
C27U U54G C55U | ≤ 0.5
C27U G41A G58C A69C | 0.645
U28A A43U A65U | ≤ 0.5
C27U U28A U32A C34U A36C | 0.554
C27U G38C A57U | 0.552
U28A C31A | 0.687
U28A G48C A70C | ≤ 0.5
U28C A36C | 0.579
U28C A40C | 0.902
C27U G41A U47C | 1.08
U28A C29G C33U C34G C62A A69G | ≤ 0.5
C27U G38A G68C | ≤ 0.5
C27U G41C C61G | ≤ 0.5
C27U G48A C49U G67A | 0.674
C27U U64C | 0.969

Variant | yeast fitness
U28A U54A | 0.594
C27U U28A U32A C34U A36C C55A | 0.543
U28A C29G G51A G56A C66G | ≤ 0.5
C27U U35C A69U | 0.802
C27U U47G G50A | ≤ 0.5
C27U G38C A69U | ≤ 0.5
U28C A37C A40U C55U | 0.525
U28A C33U C55G | ≤ 0.5
C27U U28C C62U | 0.625
U28A A69C | 0.88
U28A C31U C66A | ≤ 0.5
U28A C31G A57G C62U | ≤ 0.5
U28A A42G C55A C66A | ≤ 0.5
U28C A40G G52C | ≤ 0.5
U28A C30U A69C | 0.57
U28A C30U C55A | ≤ 0.5
U28C A37C U47C | 0.697
C27U G39C G52A G56A | 0.559
U28A C29G C31U G68A | 0.547
C27U U35A U59C | ≤ 0.5
C27U G56C | 0.595
C27U G56A | 0.998
C27U U53A G67A | ≤ 0.5
C27U G38A G51A | ≤ 0.5

Variant | yeast fitness
U28A A40G A65U C66U | ≤ 0.5
U28A A42G U64A | ≤ 0.5
U28A C31A A36C A45G G48C | 0.619
C27U U28A U32A C34U A36C C55A A65C A70C | ≤ 0.5
U28A C33G A36U A40G U54C A65U | ≤ 0.5
U28A C29G | 0.558
U28A C29A | 0.598
C27U C66A G68C | 0.543
U28A C49G A57G | ≤ 0.5
U28A G41A G56A C62U | ≤ 0.5
U28A C60G C66G A69G | ≤ 0.5
C27U G39C | 0.613
C27U G52A U53A C62U | ≤ 0.5
C27U G38C G67A | ≤ 0.5
U28A A43G G68C | 0.642
C27U G58A A70G | 0.753
U28A U32C C49G G52A | ≤ 0.5
C27U U35C A43C A69U | 0.62
U28A C29G C33U C34G A42U G58A | ≤ 0.5
U28A A65U | 0.642
U28A A65G | 0.791
C27U G41A C60A | 0.878
U28A U64G | 0.709
U28A C66U | 0.796

Variant | yeast fitness
C27U U35G A42U | ≤ 0.5
C27U U59G | 0.823
C27U G38A C66U | 0.623
U28A A37G | 0.658
U28A A37C | 0.657
U28A C29G C31U A69U | ≤ 0.5
U28A U35G C62A | ≤ 0.5
C27U G38A A69U | 0.667
U28A G51C A57C | 0.53
U28C A37C G56A U59C | ≤ 0.5
U28A G56C G67U | 0.525
C27U U28G A40C C55G A70C | ≤ 0.5
U28A C34G | 0.707
C27U U28G C29G | ≤ 0.5
U28A A45C C46A | ≤ 0.5
C27U G48A C49U | 1.01
C27U U35A | 0.771
U28A C55A | 0.52
U28A C55U | 0.739
U28A C55G | 0.537
U28A C29G G68C | ≤ 0.5
U28A C34U A57G C66U | ≤ 0.5
U28A C34U A40U A45U C66U | ≤ 0.5
U28A C29A A37G | ≤ 0.5

Variant | yeast fitness
U28A G56C | ≤ 0.5
U28A G52C | ≤ 0.5
C27U U28G A40C A69C | 0.607
U28C A36C G67C | 0.539
U28A A36C | 0.511
U28A C46U A70G | 0.634
U28A A37C C61G | ≤ 0.5
U28A A42G C60U | ≤ 0.5
C27U G39C C60A | ≤ 0.5
C27U C66U A69U | 0.779
U28A C33G A43C A57C G67A A69U | ≤ 0.5
C27U U32A G52A C66U G67C | ≤ 0.5
C27U G58C A70U | 0.876
C27U U35G A57C A65C A70U | ≤ 0.5
U28A C31A A42C A45U G51A A65U | ≤ 0.5
U28A G63C | 0.624
C27U G67A A69U | 0.692
C27U U32A C66U G67C | 0.598
U28A C46G | 0.76
U28A C46A | 0.846
C27U U28C A45C | 0.773
U28A C55G A70G | ≤ 0.5
U28C A40G A70U | 0.603
U28A G51A A57U | 0.598

Variant | yeast fitness
U28A A40U | 0.984
C27U U32C | 0.844
C27U U53C | 0.617
U28A C31G C55A G68C | ≤ 0.5
U28A A57U | 0.598
U28A C31A G51C | ≤ 0.5
U28A A37U A69C | ≤ 0.5
C27U U28A A37G A57C G58C | 1
U28A A37C C61G G68U | ≤ 0.5
C27U G44A G52A A57C | 0.538
C27U G63A | 0.867
C27U C66G | 0.744
C27U C66U | 0.955
U28A G68A | 0.581
U28A G48C A69U A70U | ≤ 0.5
C27U G50A | 0.991
U28A C29U A45C A69C | 0.541
U28A G44A G68A | 0.544
U28A A40C C46G | ≤ 0.5
U28A A42G | 0.667
U28A C29G A36C | 0.516
U28C A37U A57C A69U A70C | ≤ 0.5
C27U G51A U64A A69G | ≤ 0.5
U28A A45G | 0.762

Variant | yeast fitness
U28A A42G C66U G67C | ≤ 0.5
C27U G67C | 0.771
C27U G67U | 0.854
U28A A37G A40G | ≤ 0.5
U28A U35C A37C U64A G67A | ≤ 0.5
U28A A70G | 0.904
C27U G51C C55A C60A | ≤ 0.5
C27U G48C | 0.958
U28A G67C | 0.774
U28A C55G C62G | ≤ 0.5
U28A C29G G51A G56A G67C | 0.585
U28A C31A A42C A45U G48A G51A U64A | ≤ 0.5
C27U G51C C55A | ≤ 0.5
C27U U28G A40C C46A C49U A70U | 0.695
U28A G41A G67A | ≤ 0.5
C27U U32C C62G | ≤ 0.5
U28A C33A G52A | ≤ 0.5
C27U U28G A42U | 0.535
C27U U54C | 0.93
C27U U54G | 0.581
C27U U32C A65U A70C | ≤ 0.5
U28A G39A U64G | ≤ 0.5
C27U G38C G39A A43C C60G A65C | ≤ 0.5
